# Compounds with a hit are over-represented: about 2.9% of the library has one in this group of screens.
# FAS TE block = inhibitors of human fatty acid synthase thioesterase domain; AID 602261; inhibition, % at 15 µM; recombinant FAS-TE, OMFH fluorogenic substrate, fluorescence endpoint; actives 0.67% (n = 360,000);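 active means compounds whose normalised, plate-corrected inhibition of enzyme fluorescence in the single-dose primary screen is 50% or more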
# ADAM17 inh = ADAM17 inhibition, QFRET primary screen; P78536; recombinant ADAM17, EDANS/DABCYL FRET peptide cleavage; inhibition, % at 6.95 µM; actives 0.83% (n = 370,000); AID 720648;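 active means inhibition above the mean of compounds lying between control limits plus 3 SD, set per campaign, cut at about 8.5% in these data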
# ADAM10 inh = ADAM10 inhibition, QFRET primary screen; O14672; recombinant ADAM10, EDANS/DABCYL FRET peptide cleavage, 3 h; inhibition, % at 7 µM; actives 0.62% (n = 370,000);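 active means inhibition above a per-campaign cutoff equal to the mean of compounds falling between control-based bounds plus 3 SD, cut at about 20% in these data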
# Arr AP2 block = human beta-arrestin and AP2 interaction inhibition; inhibition, % at 10 µM; actives 0.31% (n = 340,000); AID 504490; FITC-arrestin peptide / GST-AP2 beads, flow cytometry; AP2 beta2 appendage carries R879A mutation;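 active means inhibition above a set limit, near 3 SD of compounds lacking own fluorescence, cut at about 54% in these data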
#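 System: GST-AP2 R879A glutathione beads | Also added: FITC-arrestin peptide, 50 nM | Times: 12 min plus 1 h, RT | Signal: Bead flow cytometry, FITC channel | Buffer or medium: PBS with 0.05% Tween 20 and 0.1% BSA | Read-out basis: Percent drop in bead-associated FITC signal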
# CaV13 ICDI inh = Primary screen for inhibitors of IQ motif and Ca2+-dependent inactivation inhibitor domain binding in CACNA1D, Förster resonance energy transfer in living cells, …; actives 0.098% (n = 340,000); inhibition, % at 12.3 µM; HEK cells, CFP/YFP FRET ICDI-IQ, plate reader, 10 min; percent FRET-ratio fall versus neutral wells; AID 743397;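 active means mean replicate inhibition of at least 30% and at least 1% of replicates passing that level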
# CendR NRP1 mod = modulators of CendR peptide binding to human neuropilin-1 | O14786 | FAM-RPARPAR peptide binding to NRP-1, fluorescence polarization | inhibition, % at 25 µM | actives 0.85% (n = 360,000);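 active means inhibition or corrected inhibition above about 18%, plus a signal ratio from 0.5 to 1.5, limit read from the data, passing the limit was not always enough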
# Target sequence (O14786 whole entry, looked up): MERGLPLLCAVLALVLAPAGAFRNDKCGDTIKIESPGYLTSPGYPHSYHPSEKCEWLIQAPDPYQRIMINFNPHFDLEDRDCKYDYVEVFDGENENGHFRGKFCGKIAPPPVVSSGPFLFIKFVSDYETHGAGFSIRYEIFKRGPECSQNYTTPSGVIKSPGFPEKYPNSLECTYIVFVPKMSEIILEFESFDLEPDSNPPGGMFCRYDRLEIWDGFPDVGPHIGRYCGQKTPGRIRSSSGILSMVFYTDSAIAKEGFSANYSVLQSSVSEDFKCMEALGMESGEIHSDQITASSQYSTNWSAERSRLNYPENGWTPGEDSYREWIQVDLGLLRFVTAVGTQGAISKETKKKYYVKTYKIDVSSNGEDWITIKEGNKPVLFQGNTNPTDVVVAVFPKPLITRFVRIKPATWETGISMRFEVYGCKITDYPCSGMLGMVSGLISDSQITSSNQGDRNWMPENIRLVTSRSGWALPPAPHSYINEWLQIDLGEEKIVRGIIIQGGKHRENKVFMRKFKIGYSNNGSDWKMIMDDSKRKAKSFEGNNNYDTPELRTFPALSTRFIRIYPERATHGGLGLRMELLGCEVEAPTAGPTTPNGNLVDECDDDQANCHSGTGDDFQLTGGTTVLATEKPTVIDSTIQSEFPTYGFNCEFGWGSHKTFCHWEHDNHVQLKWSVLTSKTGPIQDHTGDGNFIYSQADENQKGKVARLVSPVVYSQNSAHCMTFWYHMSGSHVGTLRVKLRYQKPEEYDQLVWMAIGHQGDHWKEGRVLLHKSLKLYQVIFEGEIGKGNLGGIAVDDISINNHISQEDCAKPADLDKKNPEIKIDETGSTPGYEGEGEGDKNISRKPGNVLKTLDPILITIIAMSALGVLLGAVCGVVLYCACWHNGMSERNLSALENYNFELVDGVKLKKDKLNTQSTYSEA
# ADAM10 confirm = confirmation of inhibitors of human ADAM10; shares compounds with ADAM10 inh; ADAM10 QFRET peptide cleavage, EDANS fluorescence; inhibition, % at 6.95 µM; actives 1% (n = 2,100);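 active means inhibition above about 20% chosen separately for each screening run, limit read from the data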
# ADAM17 counter = ADAM17 inhibition, counter-screen for ADAM10 exosite hits | ADAM17 QFRET peptide cleavage, EDANS fluorescence | actives 0.5% (n = 2,100) | inhibition, % at 6.95 µM | shares compounds with ADAM10 inh;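 active means mean triplicate inhibition above the solvent-only control wells' mean plus 3 SD, cut at about 12% in these data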
# ADAM10 counter = counter-screen for ADAM17 exosite inhibitors: inhibitors of human ADAM10; shares compounds with ADAM17 inh; recombinant ADAM10, EDANS/DABCYL FRET peptide cleavage, 3 h; inhibition, % at 6.95 µM; actives 47% (n = 2,900); AID 743256;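 active means mean inhibition over the triplicate runs exceeds the activity threshold set in the earlier primary screen, cut at about 20% in these data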
# ADAM17 confirm = confirmation of inhibitors of human ADAM17; shares compounds with ADAM17 inh; recombinant ADAM17, EDANS/DABCYL QFRET peptide cleavage; inhibition, % at 6.95 µM; actives 65% (n = 2,900); AID 743257;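 active means mean inhibition across replicates above the hit cutoff set in the primary screen, cut at about 8.5% in these data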
# Numbers stand for hits; n = inactive; x = not tested or not shown; ! = a repeat was not active.
SMILES,FAS TE block,ADAM17 inh,ADAM10 inh,Arr AP2 block,CaV13 ICDI inh,CendR NRP1 mod,ADAM10 confirm,ADAM17 counter,ADAM10 counter,ADAM17 confirm
Cc1ccc(NC(=O)CN(C)C(=O)c2cccnc2Nc2cccc(C(F)(F)F)c2)cc1,n,13.4,36.5,n,n,n,n,n,51.7,28.5
COC(=O)[C@@]12C[C@@H](CC(=O)NCc3ccc(OC)c(OC)c3)C(=O)N(CCc3ccc(OC)c(OC)c3)C1=CCC(C)(C)C2,x,n,n,x,n,n,x,x,x,x
Cc1ccccc1NS(=O)(=O)c1cc(C(=O)Nc2cccc([N+](=O)[O-])c2)ccc1C,n,11,27,n,n,n,n,n,36,22
C[C@H](CO)N1C[C@H](C)[C@H](CN(C)S(=O)(=O)c2cccs2)Oc2ccc(NC(=O)Nc3ccc4c(c3)OCO4)cc2CC1=O,n,13,27,n,n,n,n,n,n,14
CCOc1ccc2nc(NCCNC(=O)Nc3ccccc3)c(C#N)cc2c1,n,n,n,n,n,n,x,x,x,x
CC1(C)COC(c2ccc3c(c2)OCO3)OC1,n,n,n,n,n,n,x,x,x,x
COc1cc(OC)cc(C(=O)N[C@H](C(=O)OCC(=O)Nc2ccc(C(C)C)cc2)C(C)C)c1,n,n,20.6,n,n,n,n,n,x,x
CCOc1ncccc1C(=O)Nc1ccc(C)c(S(=O)(=O)N2CCCCCC2)c1,n,n,n,n,n,n,x,x,x,x
COC(=O)c1sccc1NC(=O)CSc1ccccc1NS(=O)(=O)c1ccc(Br)cc1,n,11,21,n,n,n,n,n,n,n
CCCCNS(=O)(=O)c1ccc2nc(SCC(=O)Nc3ccccc3)[nH]c2c1,n,9.1,23,n,n,n,n,n,n,n
CCOc1ccc(CCNC(=O)c2oc3c(c2C)-c2[nH]ncc2CC3)cc1OCC,n,n,n,n,n,n,x,x,x,x
CCOC(=O)C1=CC[C@@H](c2ccccc2)N(S(=O)(=O)c2ccc(C)cc2)[C@H]1/C=C/c1ccccc1,n,n,n,x,n,n,x,x,x,x
O=C(CN(Cc1cccs1)S(=O)(=O)c1ccc(S(=O)(=O)NC2CCCCC2)cc1)Nc1ccccc1,n,16.9,36.0,n,n,n,n,n,50.3,24.9
Cc1ccccc1-n1nc(-c2ccc(N)cc2)cc1N,n,n,41.9,n,n,n,n,n,x,x
COc1cccc(Nc2ncccc2C(=O)Nc2ccccc2)c1,n,19,29,n,n,n,n,n,n,n
COc1cccc(-c2cc3nc(-c4ccco4)cc(N4CCN(C(C)=O)CC4)n3n2)c1,x,n,n,x,x,x,x,x,x,x
Cc1cccc(OCCNC(=O)c2cccc(Oc3ccc(C(F)(F)F)cc3[N+](=O)[O-])c2)c1,n,14.0,32.3,n,n,n,n,n,34.1,17.7
C=CCN(c1ccccc1OC)S(=O)(=O)c1cccc(C(=O)OCC(=O)c2c[nH]c3ccccc23)c1,n,8.8,23,n,n,n,n,n,32,19
O=C(c1ccccc1NS(=O)(=O)c1ccc([N+](=O)[O-])cc1[N+](=O)[O-])N1O[C@@H]2C=C[C@H]1C2,n,n,n,n,n,n,x,x,x,x
Cc1nc2ccc(NC(=O)c3ccc(S(=O)(=O)N(C)c4ccccc4)cc3)cc2s1,n,16.1,29.2,n,n,n,n,n,n,12.7
Cc1c(NC(=O)Cn2nc(C(=O)O)c3ccccc3c2=O)c(=O)n(-c2ccccc2)n1C,n,n,n,n,x,n,x,x,x,x
O=C(COC(=O)c1cc(=O)[nH]c2ccccc12)Nc1cccc(S(=O)(=O)N2CCOCC2)c1,n,n,n,n,n,n,x,x,x,x
Cc1ccc(S(=O)(=O)N(C)c2ccc(C(=O)Nc3cccc(C)n3)cc2)cc1,n,15.0,19.8,n,n,n,n,n,n,n
COCCN=c1scc(-c2cc(OC)c(OC)c(OC)c2)n1/N=C/c1c(C)[nH]c2ccccc12,n,16.9,25.8,n,n,n,n,n,n,16.7
O=C(c1ccccc1)c1coc2c1C(=O)c1ccccc1C2=O,n,n,n,n,n,n,x,x,x,x
SMILES,FAS TE block,ADAM17 inh,ADAM10 inh,Arr AP2 block,CaV13 ICDI inh,CendR NRP1 mod,ADAM10 confirm,ADAM17 counter,ADAM10 counter,ADAM17 confirm
CC(C)n1c(O)c(N=NC(=O)CNC(=O)CCc2ccccc2)c2ccccc21,n,n,n,n,n,n,x,x,x,x
Cc1cccn2c(=O)c(/C=C(\C#N)C(=O)NCc3ccco3)c(N3CCCCC3)nc12,n,n,n,n,n,n,x,x,x,x
CNC(=O)C(NC(=O)CNC(=O)c1ccc(Cl)cc1)C(C)(C)C (centres undefined),n,n,n,n,n,n,x,x,x,x
CC1CCN(C(=O)COC(=O)c2ccc3c(c2)C(=O)N(Cc2ccco2)C3=O)CC1,n,n,n,n,n,n,x,x,x,x
Cc1onc(-c2c(Cl)cccc2Cl)c1C(=O)N[C@@H]1C(=O)N2[C@@H]1SC(C)(C)[C@@H]2C(=O)O,n,9.6!,20.5!,n,n,n,n,n,n,n
O=C(Nc1ccc(Cl)c(S(=O)(=O)N2CCOCC2)c1)C1=NN(c2ccccc2)C(=O)CC1,n,n,n,n,n,n,x,x,x,x
O=C(Nc1ccc(Cl)c(Cl)c1)OCCNC(=O)c1cccc(Cl)c1,n,9.0,28,n,n,n,n,n,28,16
CC(C)N1CCCCC(NC(=O)COCc2ccccc2)C1=O (centres undefined),x,n,n,x,x,x,x,x,x,x
CCN(CC(=O)Nc1cccc(OC)c1)CC(=O)Nc1ccc(Br)c(C)c1,n,11.8,22.6,n,n,n,n,n,44.8,16.1
COc1ccccc1N(Cc1ccccc1)S(=O)(=O)c1cccc(C(=O)Nc2cccc(C)n2)c1,n,10,23,n,x,n,n,n,n,9.6
COc1cc(NC(=O)c2cnn3c(C)cc(C)nc23)cc(OC)c1OC,x,n,n,x,x,x,x,x,x,x

# Screens as filed in PubChem.
